Screens (PubChem BioAssay)
HSF1 inh – HSF1 inhibition. NIH3T3-HGL HSE-luciferase, MG132-induced, luminescence 8 h; hits give low values. activity change, negative = inhibition, % at 7.5 µM (by protocol). 0.77% of 300,000 active;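 active = more than half of replicate wells show activity change below -50%, luminescence cut by over half; inconclusive = some wells, but at most half, below -50%; inactive = no replicate well below -50%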;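 note: luciferase reports HSF-1 transcriptional activity via heat shock element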
HSF-1 act – increases HSF-1 driven luciferase reporter signal; NIH3T3-HGL HSF-1 luciferase reporter, MG132, 8 h; 100% = twice DMSO control signal; activation, % at 9 µM; 1.7% of 300,000 active;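 active = mean replicate activation of at least 50% with a set share of replicates each reaching 50%; inconclusive = only one of those two conditions met; inactive = mean below 50% and too few replicates reaching it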
HIF activator – HIF pathway transcriptional activation; AID 1910; U2OS HRE-luciferase reporter, luminescence; normalized: DMSO 0%, desferrioxamine 100%; 0.32% of 300,000 active; activation, % at 7.5 µM (by protocol);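 active = mean activation of at least 10% of the iron chelator positive control signal, with at least half of replicates also reaching 10%; inconclusive = mean and replicate majority disagree about reaching 10%; inactive = mean and most replicates under 10%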
T cruzi repl – blocks replication of Trypanosoma cruzi | 1.4% of 300,000 active | inhibition, % (test concentration not listed) | T. cruzi beta-gal in NIH3T3, luminescence, 90 h;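 active = mean inhibition across valid replicates above about 55%, limit read from the data; inconclusive = mean below that limit but half or more replicates reach it; inactive = mean below it, under half of replicates reach it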;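 note: signal also drops with host cell toxicity which is not excluded here; higher percent means less beta-gal luminescence so fewer parasites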
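Material: NIH/3T3 host cells with β-galactosidase reporter T. cruzi; Input: 5,000 host fibroblasts per well; Medium: DMEM, 2% fetal bovine serum; Compound: 50 nL DMSO compound solution per well; Schedule: 3 h host attachment, then at least 90 h co-culture; Detection: luminescent β-galactosidase signal after 60 min lysis.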
Calb FLC – affects C. albicans growth with fluconazole; C. albicans CaCi-2 + fluconazole, Alamar Blue growth, 48 h; growth inhibition, % (concentration not given with the values); 0.57% of 300,000 active;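 active = growth inhibition above about 58% in most replicates, limit read from the data, passing the limit was not always enough; inconclusive = exactly half the replicates above a set limit; inactive = most replicates below a set limit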;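 note: all wells also contain fluconazole at 8 µg/ml as a sub-toxic cotreatment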
Of the large screens only hits and unclear results are named; the others gave an inactive call. Most compounds without a hit are left out; they make up all but 4.4% or so of the library.

O=c1[nH]c(Nc2ccc3c(c2)OCCO3)nnc1Cc1ccccc1	Calb FLC 120
COc1ccc(N(CC(=O)NCC2CCCO2)C(=O)CCC(=O)Nc2nccs2)cc1 (stereo not given)	none
O=C(c1cccs1)n1nc(-c2ccco2)nc1SCc1ccccc1	HSF1 inh -53.6
CCOC(=O)c1csc(COc2ccc(OC)cc2)n1	HSF-1 act 64
CC(=O)NS(=O)(=O)c1ccc(N=c2ssc3c2-c2ccc(C)cc2NC3(C)C)cc1	none
CCOC(=O)N1CCC(NC(=O)CN2C(=O)CSc3ncccc32)CC1	none (no result: HIF activator)
Cc1cccc(CC(=O)c2c[nH]c3ccccc23)c1	none
O=C(Nc1ccc(Cl)c(Cl)c1)N(Cc1cccnc1)Cc1ccco1	T cruzi repl 56
Cc1ccc(C(=O)OCC(=O)c2cc(C)n(CC3CCCO3)c2C)cc1 (stereo not given)	none
N#C/C(=C(/O)COc1ccccc1)c1nc2ccccc2s1	none
COc1ccc(CCN(C)CC(O)c2ccccc2)cc1OC (stereo not given)	T cruzi repl inconclusive
O=C(COc1ccccc1C(=O)O)Nc1nc2ccc([N+](=O)[O-])cc2s1	none
Fc1ccccc1CSc1nnc(-c2cnccn2)n1Cc1ccco1	HSF-1 act 67
CCCCNC(=O)N1CCN(c2ccnc3cc(Cl)ccc23)CC1	none
COc1ccc2[nH]c(C)c(CCN(Cc3cccs3)C(=S)Nc3ccc(F)cc3)c2c1	T cruzi repl 55
CN(CCc1cn[nH]c1)Cc1nc(Cc2ccccc2F)no1	none
CCN(CC)C(=O)C1CCCN(c2ncnc3c2cnn3-c2ccc(Cl)cc2)C1 (stereo not given)	none
COc1ccc2c(c1)c(=O)oc1cc(OCC(=O)N3CCc4ccccc4C3)ccc12	none
COc1ccc(Cc2nc3c4c(ncn3n2)Oc2ccc3ccccc3c2C4c2ccc(OC)c(OC)c2)cc1 (stereo not given)	T cruzi repl 57
O=C(CCS(=O)(=O)Cc1ccccc1)Nc1nnc(C(F)(F)F)s1	Calb FLC 83
O=C(c1cc(COc2ccc(F)cc2Cl)on1)N1CCSCC1	HSF-1 act 84
Cc1cccc(C)c1OCc1cc(C(=O)N2CCN(c3ccc(F)cc3)CC2)no1	HSF-1 act 70
CC(C)c1nnc(NC(=O)CSc2nnc(NC(=O)c3c(F)cccc3F)s2)s1	none
Cc1cccc(C)c1OCC(=O)NCc1nnc(SCC(=O)NC2CCCCC2C)n1C (stereo not given)	HSF-1 act 94
COC(=O)C(Cc1ccccc1)NC(=O)CNC(=O)c1sc2ccccc2c1Cl (stereo not given)	HSF1 inh -53
CC(=O)c1ccc(N(CC(=O)NC2CCCC2)C(=O)CNC(=O)c2ccco2)cc1	none
N#Cc1cc(Oc2cccc3cccnc23)c(-n2nnc3ccccc32)cc1C#N	HSF-1 act 211, T cruzi repl 57
COCCOc1cnn(-c2cc(Oc3ccc(C)cc3)ncn2)c(=O)c1Cl	none
CCCCn1c(N2CCCC2)nc2c1c(=O)[nH]c(=O)n2C	none
Cc1ccccc1Nc1cc2ccccc2c(=O)[nH]1	none
Cc1cc(C(F)F)n2nc(C(=O)Nc3cccc(C(F)(F)F)c3)nc2n1	HSF-1 act 81
COc1cc(CNCCCN2CCOCC2)cc(Br)c1OCc1ccc(Cl)cc1	T cruzi repl 59
CC1=NN(C(=O)c2ccoc2C)C(O)(C(F)(F)F)C1 (stereo not given)	none
CCOC(=O)C1CCN(C(=O)C2CCCN(c3ncnc4c3nc3n4CCCCC3)C2)CC1 (stereo not given)	HIF activator 400
Cc1ccc(OCC(=O)Nc2ccccc2C(N)=O)cc1	HSF-1 act 57
COCCCC1CCN(C(=O)c2cc(COc3cc(C)ccc3C)on2)CC1	HSF-1 act 54
COc1ccc(CCNC(=O)c2ccc(N(C)S(=O)(=O)c3ccc(C)cc3)cc2)cc1	HSF1 inh -55, Calb FLC inconclusive
CN1CCc2c(sc3nc(SCC(=O)N4CCCCC4)n(-c4ccccc4)c(=O)c23)C1	none
O=C(N1CCCCCC1)N1CCN(S(=O)(=O)c2cccc([N+](=O)[O-])c2)CC1	none
Cc1cc(OCCCn2ccnc2)cc(C(C)C)c1	Calb FLC inconclusive
C=CCn1c(N2CCCCCC2)nc2c1c(=O)[nH]c(=O)n2C	HIF activator 30
S=c1[nH]nc(-c2ccncc2)n1/N=C/C(Cl)=C\c1ccccc1	HSF-1 act 78
Cc1ccc(SC/C(O)=C(\C#N)c2nc3ccccc3s2)cc1	Calb FLC 88
CCNC(=O)COC(=O)/C=C/c1cccs1	none
O=C(NNc1ncnc2c1cnn2-c1cccc(Cl)c1)c1ccco1	HSF-1 act 64
O=C(/C=C/c1ccc([N+](=O)[O-])cc1)N1CCN(Cc2ccccc2)CC1	none
COc1ccc(NC(=O)N2CCc3ccccc32)cc1	HSF-1 act 65
CCOc1ccc(C(C)=O)cc1CN1C(=O)NC(C)(C2CC2)C1=O (stereo not given)	none
CCOc1ccc(N(C(=O)c2ccc3c(c2)OCO3)C2C=CS(=O)(=O)C2)cc1 (stereo not given)	none
COc1ccc(-c2cc(C(=O)NCc3ccco3)c3ccccc3n2)cc1	HSF-1 act 85.5
O=[N+]([O-])c1ccc(Cl)c(/C=N/n2c(-c3ccncc3)n[nH]c2=S)c1	HSF-1 act 243
Cc1ccc(S(=O)(=O)C2(C(=O)NC3CCCCC3)CC2)cc1	none
O=C(CCC1CCCN(C(=O)CCN2CCCCC2=O)C1)NCc1ccccc1F (stereo not given)	none
O=C(c1ccc2c(=O)n(Cc3ccccc3)c(=S)[nH]c2c1)N1CCOCC1	HSF1 inh -87
CCOC(=O)c1sc2nccc(N(C)C)c2c1N=CNOCc1c(F)cccc1Cl	T cruzi repl 70
O=C(CCc1ccccc1)c1ccc2c(c1)OCCCO2	HSF-1 act inconclusive
Cn1c(N)c(C(=O)Nc2ccc(-c3ccccc3)cc2)sc1=S	HSF1 inh -52
Cc1nc(NS(=O)(=O)c2cccs2)c2c3c(sc2n1)CCC3	Calb FLC inconclusive
CCOc1ccc(Nc2ncnc3ccc([N+](=O)[O-])cc23)cc1	T cruzi repl 59
CCn1c(=O)c(C(=O)Nc2ncccc2C)c(O)c2ccccc21	Calb FLC 96
O=C(c1ccc(S(=O)(=O)Nc2ccccc2F)cc1)N1CCC1	none
Cc1ccc2c(c1)[nH]c1c(=O)n(Cc3ccco3)cnc12	none
